In brackets after ≈: the same amount, converted by molar mass.
Assays:
[1] = target: T1, ATP-dependent translocase ABCB1 (Homo sapiens, UniProt P08183); experiment: Inhibition of MDR1 (unknown origin) expressed in MDCK cells after 30 mins by Calcein-AM assay; assay type: cell-based
[2] = Lipophilicity, logD of the compound at pH 7.4; assay type: physicochemical; settings: buffer
Summary of the method: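 Octanol/PBS pH 7.4 partitioning, with chemiluminescent nitrogen detection as the read-out; carried out by an outside contractor.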

[3] = Partition coefficient, logK of the compound using methanol/pH 7.4 phosphate buffer by RP-chromatography; assay type: physicochemical
Summary of the method: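 Isocratic RP-HPLC on a C18 column (300SB, 4.6 × 250 mm, 5 μm) at 1 mL/min with UV detection at 230 and 254 nm. Eluent methanol/PBS pH 7.4 70:30. Samples 0.1 mg/mL in 10% DMSO/90% methanol. Dead time taken from D2O. Log k′ = log[(tr − t0)/t0], using the mean of three injections.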

[4] = Solubility after 30 mins by turbidimetric solubility assay; assay type: physicochemical
Summary of the method: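 Serial dilutions from a 1 mM DMSO stock added to 100 mM PBS pH 7.4, giving 1% final DMSO and a final range of 1–500 […], three replicates per concentration. After 30 min, absorbance read at 500, 550, 600, 650 and 700 nm.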

[5] = target: T1, ATP-dependent translocase ABCB1; experiment: Inhibition of MDR1 in human MCF7/ADR cells assessed as potentiation of doxorubicin-induced antiproliferative activity at 1 to 25 uM after 72 hrs by MTT assay; assay type: cell-based; settings: nci/adr-res
Summary of the method: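 MCF7adr cells, grown in RPMI 1640 with 10% FBS, seeded at 25000/well. Next day, compound added at 1, 10 or 25 μM for 24 h. Medium then replaced and the same concentration given with doxorubicin 10 μM for 48 h. MTT 0.5 mg/mL for 3–4 h at 37 °C, formazan dissolved in DMSO/EtOH 1:1, absorbance read at 570 and 630 nm.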

[6] = target: T1, ATP-dependent translocase ABCB1; experiment: Inhibition of MDR1 (unknown origin) expressed in MDCK cells after 2 hrs by bioluminescent ATP assay; assay type: cell-based
Summary of the method: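 MDCK-MDR1 cells seeded at 2 × 10⁴ cells/well and incubated overnight at 37 °C, 5% CO₂, then exposed to test compounds (1, 10, 50, 100 μM) in complete medium for 2 h. Cells lysed, luciferase/D-luciferin substrate added, dark-adapted 10 min, and luminescence read as a measure of cellular ATP. Untreated cells served as control.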

[7] = Efflux ratio, ratio of permeability from basolateral to apical side over apical to basolateral side in human Caco2 cells by UV spectroscopy; assay type: ADME, cell-based; settings: Caco-2
Summary of the method: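 Caco-2 monolayers grown 21 days, then equilibrated twice in HBSS pH 7.4 at 37 °C for 30 min. Drug dissolved in HBSS was added to the apical or basolateral side, with an initial concentration of 1 × 10⁻⁴ M. Transport ran 120 min at 37 °C. Acceptor concentration was read by UV; Papp (nm/s) was computed from it. The ratio is B→A Papp over A→B Papp. Mean of three independent experiments, each in triplicate.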

T1 sequence (P08183 whole entry): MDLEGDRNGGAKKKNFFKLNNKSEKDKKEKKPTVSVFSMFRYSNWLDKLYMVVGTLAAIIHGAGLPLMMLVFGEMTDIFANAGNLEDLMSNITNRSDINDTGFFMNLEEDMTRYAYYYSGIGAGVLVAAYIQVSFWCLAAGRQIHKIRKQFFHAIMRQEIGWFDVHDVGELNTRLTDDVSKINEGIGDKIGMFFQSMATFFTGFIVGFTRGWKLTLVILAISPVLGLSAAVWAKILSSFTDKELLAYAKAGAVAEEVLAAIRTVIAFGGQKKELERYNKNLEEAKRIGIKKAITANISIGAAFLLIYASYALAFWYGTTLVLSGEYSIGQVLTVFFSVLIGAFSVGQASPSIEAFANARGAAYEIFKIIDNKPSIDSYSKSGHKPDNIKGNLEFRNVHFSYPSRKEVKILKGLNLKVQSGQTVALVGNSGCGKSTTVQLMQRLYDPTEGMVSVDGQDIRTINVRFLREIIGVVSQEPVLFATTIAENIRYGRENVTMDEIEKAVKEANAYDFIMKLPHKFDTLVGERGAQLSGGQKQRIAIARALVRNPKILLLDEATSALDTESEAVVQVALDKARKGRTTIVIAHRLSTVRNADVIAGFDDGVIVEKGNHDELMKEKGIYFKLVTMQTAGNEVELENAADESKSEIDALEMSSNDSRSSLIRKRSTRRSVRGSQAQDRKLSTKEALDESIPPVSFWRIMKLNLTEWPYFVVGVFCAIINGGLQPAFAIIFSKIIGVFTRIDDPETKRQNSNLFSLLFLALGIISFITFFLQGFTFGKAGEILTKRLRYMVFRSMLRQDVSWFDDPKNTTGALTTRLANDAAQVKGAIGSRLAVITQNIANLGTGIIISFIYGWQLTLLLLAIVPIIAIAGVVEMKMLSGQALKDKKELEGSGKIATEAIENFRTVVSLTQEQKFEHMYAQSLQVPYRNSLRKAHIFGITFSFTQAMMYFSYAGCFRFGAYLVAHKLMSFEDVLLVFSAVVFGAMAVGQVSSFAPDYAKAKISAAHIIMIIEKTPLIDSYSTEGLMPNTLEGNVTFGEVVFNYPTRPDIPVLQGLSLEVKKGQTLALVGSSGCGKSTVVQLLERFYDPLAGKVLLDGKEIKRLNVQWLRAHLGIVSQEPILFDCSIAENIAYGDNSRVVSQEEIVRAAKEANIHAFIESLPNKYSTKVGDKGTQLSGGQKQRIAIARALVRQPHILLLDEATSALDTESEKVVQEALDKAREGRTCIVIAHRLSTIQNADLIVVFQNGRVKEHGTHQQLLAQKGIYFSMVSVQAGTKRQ

Row | SMILES | IC50 [1] [µM] | logD [2] | log K [3] | solubility kinetic at 0.5 h [4] [µg/mL] | Activity [5] | inhibition (INH) [6] | efflux ratio [7]
1 | COc1cc(OC)c(C(=O)Nc2ccc(-c3cccnc3)cn2)cc1OC | 0.54 | 3.03 | -0.12 |  |  |  | 
2 | COc1ccc(C(=O)Nc2ccc(-c3cccnc3)cc2F)cc1OC | 8.92 | 2.23 | -0.45 | 18 (≈ 51.1 µM) |  |  | 
3 | COc1cc(OC)c(C(=O)Nc2ccc(-c3cccnc3)cc2F)c(OC)c1 | 2.93 | 2.38 | -0.39 | 60 (≈ 157 µM) |  |  | 
4 | COc1cc(C(=O)Nc2ccc(-c3cccnc3)cc2F)cc(OC)c1OC |  | 2.48 | -0.36 | 25 (≈ 65.4 µM) |  |  | 
5 | COc1cc2c(cc1OC)CN(CC/C=C1\CCCc3c(OC)cccc31)CC2 | 1.02 |  |  |  |  |  | 
6 | COc1ccc(-c2ccc(NC(=O)c3cc(OC)c(OC)cc3OC)c(F)c2)cc1 | 1.23 | 3.64 | 0.67 |  |  |  | 
7 | COc1cc(C(=O)N(C)c2ccc(-c3cccnc3)cc2F)cc(OC)c1OC | 6.66 | 2.32 | -0.51 |  |  |  | 
8 | COc1cc(C(=O)Nc2ccc(-c3ccncc3)cc2F)cc(OC)c1OC | 3.2 | 2.75 | -0.31 |  |  |  | 
9 | COc1cc(OC)c(C(=O)N(C)c2ccc(-c3cccnc3)cc2F)cc1OC | 21.6 | 1.75 | -0.59 |  |  |  | 
10 | COc1cc(C(=O)Nc2ccc(-c3cc(F)cc(F)c3)cn2)cc(OC)c1OC | 1.3 | 3.59 | 0.32 |  |  |  | 
11 | COc1ccc(C(=O)Nc2ccc(-c3cccnc3)cc2F)cc1 | 5.26 | 2.9 | -0.32 | 22 (≈ 68.3 µM) |  |  | 
12 | COc1cc(C(=O)Nc2ccc(-c3cccnc3)cc2[N+](=O)[O-])cc(OC)c1OC |  |  |  | 10 (≈ 24.4 µM) |  |  | 
13 | COc1cc(OC)cc(C(=O)Nc2ccc(-c3cccnc3)cc2F)c1 | 3.3 | 2.81 | -0.18 | 20 (≈ 56.8 µM) |  |  | 
14 | COc1cc(C(=O)Nc2ccc(-c3cccnc3)cn2)cc(OC)c1OC | 8.21 | 2.39 | -0.44 |  |  |  | 
15 | COc1cc(OC)c(C(=O)Nc2ccc(-c3ccncc3)cc2F)cc1OC | 0.31 | 3.13 | 0.31 |  | Active | Active | 8.1
16 | O=C(Nc1ccc(-c2cccnc2)cc1F)c1cccnc1 | 60.1 | 1.97 | -0.68 | 300 (≈ 1020 µM) |  |  | 
17 | COc1cc(OC)c(C(=O)Nc2ccc(-c3cc(F)cc(F)c3)cn2)cc1OC | 0.97 | 3.66 | 0.47 |  | Active | Active | 10.7
18 | COc1ccc(S(=O)(=O)Nc2ccc(-c3cccnc3)cc2F)cc1OC | 67.5 | 1.7 | -0.88 |  |  |  | 
19 | O=C(Nc1ccc(-c2cccnc2)cc1F)c1ccccc1 | 9.2 | 2.83 | -0.38 | 40 (≈ 137 µM) |  |  | 
20 | COc1ccc(C(=O)Nc2ccc(-c3cccnc3)cc2F)c(OC)c1OC | 0.67 | 3.99 | 0.37 | 45 (≈ 118 µM) | Active | Active | 6.7
21 | COc1cc(C(=O)Nc2ccc(-c3cc(F)cc(F)c3)cc2NC(=O)[C@@H](C)NC(C)=O)cc(OC)c1OC | 18.5 | 2.31 | -0.03 |  |  |  | 
22 | COc1cc(OC)c(C(=O)Nc2ccc(-c3cccnc3)cc2F)cc1OC | 0.2 | 2.84 | 0.24 | 30 (≈ 78.5 µM) | Active | Active | 14
23 | COc1cc(C(=O)Nc2ccc(-c3cc(F)cc(F)c3)cc2N)cc(OC)c1OC | 2.76 | 2.62 | -0.09 |  |  |  | 
